Measurements: EPA's CvTdb concentration-time database

Legend:
Rat [1] = test: concentration in heart after dosing; settings: 20 min; dosed: Bis 2-Chloroethoxy Methane; 20 mg/kg; iv; Female; F344
Rat [2] = test: concentration in thymus after dosing; settings: 1 h; dosed: Bis 2-Chloroethoxy Methane; 20 mg/kg; iv; Male; F344
Rat [3] = test: concentration in thymus after dosing; settings: 40 min; dosed: Bis 2-Chloroethoxy Methane; 20 mg/kg; iv; Female; F344
Rat [4] = test: concentration in plasma after dosing; settings: 3 h; dosed: Bis 2-Chloroethoxy Methane; 20 mg/kg; iv; Male; F344
Rat [5] = test: concentration in thymus after dosing; settings: 20 min; dosed: Bis 2-Chloroethoxy Methane; 20 mg/kg; iv; Male; F344
Rat [6] = test: concentration in thymus after dosing; settings: 6 h; dosed: Bis 2-Chloroethoxy Methane; 20 mg/kg; iv; Female; F344
Rat [7] = test: concentration in kidney after dosing; settings: 1 h; dosed: Fluorotelomer alcohol 8+2; 80 mg/kg; oral; Female; Harlan Sprague Dawley
Rat [8] = test: concentration in plasma after dosing; settings: dosed: Fluorotelomer alcohol 8+2, 24 mg/kg, oral, Male, Harlan Sprague Dawley
Rat [9] = test: concentration in plasma after dosing; settings: dosed: Fluorotelomer alcohol 8+2, 40 mg/kg, iv, Male, F344
Rat [10] = test: concentration in plasma after dosing; settings: dosed: Fluorotelomer alcohol 8+2, 12 mg/kg, oral, Male, Harlan Sprague Dawley
Rat [11] = test: concentration in kidney after dosing; settings: 0.5 h; dosed: Fluorotelomer alcohol 8+2; 80 mg/kg; oral; Female; Harlan Sprague Dawley
Rat [12] = test: concentration in plasma after dosing; settings: 1 h; dosed: Di-n-butyl phthalate; 20 mg/kg; iv; Male; Sprague-Dawley
Rat [13] = test: concentration in plasma after dosing; settings: 2 h; dosed: Di-n-butyl phthalate; 50 mg/kg; oral; Male; Sprague-Dawley
Rat [14] = test: concentration in plasma after dosing; settings: 1 h; dosed: Di-n-butyl phthalate; 100 mg/kg; oral; Male; Sprague-Dawley
Rat [15] = test: concentration in liver after dosing; settings: 1848 h; dosed: Perfluorodecanoic acid; 10 mg/kg; oral; Female; Harlan Sprague Dawley
Rat [16] = test: concentration in plasma after dosing; settings: dosed: Perfluorodecanoic acid, 2 mg/kg, iv, Male, F344
Rat [17] = test: concentration in plasma after dosing; settings: dosed: Perfluorodecanoic acid, 2 mg/kg, iv, Male, F344; remark: listed apart in the source
Rat [18] = test: concentration in kidney after dosing; settings: 3360 h; dosed: Perfluorodecanoic acid; 10 mg/kg; oral; Female; Harlan Sprague Dawley
Rat [19] = test: concentration in kidney after dosing; settings: 1 h; dosed: Perfluorodecanoic acid; 10 mg/kg; oral; Male; Harlan Sprague Dawley
Rat [20] = test: concentration in plasma after dosing; settings: 0.5 h; dosed: Primidone; 30 mg/kg; oral; Male; F344
Rat [21] = test: concentration in plasma after dosing; settings: 3 h; dosed: Primidone; 30 mg/kg; oral; Female; F344
Rat [22] = test: concentration in plasma after dosing; settings: 18 h; dosed: Primidone; 80 mg/kg; oral; Male; F344
Rat [23] = test: concentration in plasma after dosing; settings: 6 h; dosed: Primidone; 80 mg/kg; oral; Female; F344
Rat [24] = test: concentration in plasma after dosing; settings: 9 h; dosed: Primidone; 130 mg/kg; oral; Male; F344
Rat [25] = test: concentration in heart after dosing; settings: 3 h; dosed: Thiodiglycolic Acid; 20 mg/kg; iv; Female; Harlan Sprague Dawley
Rat [26] = test: concentration in thymus after dosing; settings: 2 h; dosed: Thiodiglycolic Acid; 20 mg/kg; iv; Female; Harlan Sprague Dawley
Rat [27] = test: concentration in thymus after dosing; settings: 3 h; dosed: Thiodiglycolic Acid; 20 mg/kg; iv; Female; Harlan Sprague Dawley
Rat [28] = test: concentration in plasma after dosing; settings: 4 h; dosed: Thiodiglycolic Acid; 20 mg/kg; iv; Female; Harlan Sprague Dawley
Rat [29] = test: concentration in plasma after dosing; settings: 10 min; dosed: dichloroacetic acid; 10 mg/kg; iv; Male; F344
Rat [30] = test: concentration in plasma after dosing; settings: dosed: dichloroacetic acid, 100 mg/kg, oral, Male, F344
Rat [31] = test: concentration in plasma after dosing; settings: dosed: dichloroacetic acid, 10 mg/kg, oral, Male, Harlan Sprague Dawley
human = test: concentration in plasma after dosing; negative times count back from the end of exposure; settings: dosed: trichloroethylene, 100 ppm, inhalation, duration: 4 hr, person
Outline: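 Concentration-versus-time or amount-versus-time points were compiled from published in vivo toxicokinetic studies and from two structured collections. The studies were found by PubMed searching, classifier screening and manual review. Points were mostly digitised from plot screenshots with WebPlotDigitizer, otherwise copied from tables, and kept in the reported units. Dose, route, subject details and medium were curated by hand from each paper, and sampling and analytical methods follow each source and were often unreported.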

**Q.** What does the source list for `ClCCOCOCCCl` [Bis 2-Chloroethoxy Methane]?
**A.** concentration in heart (Rat [1]): 6490 ng/g; concentration in thymus (Rat [2]): 7380 ng/g; concentration in thymus (Rat [3]): 4150 ng/g; concentration in plasma (Rat [4]): 90.6 ng/mL; concentration in thymus (Rat [5]): 26300 ng/g; concentration in thymus (Rat [6]): 61.4 ng/g

**Q.** Which results are given for `OCCC(F)(F)C(F)(F)C(F)(F)C(F)(F)C(F)(F)C(F)(F)C(F)(F)C(F)(F)F` [Fluorotelomer alcohol 8+2]?
**A.** concentration in kidney (Rat [7]): 1950 ng/g; concentration in plasma (Rat [8]; 5 min): 6.79 ng/mL; concentration in plasma (Rat [8]; 9 h): 23.5 ng/mL; concentration in plasma (Rat [9]; 5 min): 22400 ng/mL; concentration in plasma (Rat [9]; 3 h): 516 ng/mL; concentration in plasma (Rat [10]; 0.75 h): 318 ng/mL; concentration in plasma (Rat [10]; 12 h): 6.78 ng/mL; concentration in kidney (Rat [11]): 4140 ng/g

**Q.** What does the source list for `CCCCOC(=O)c1ccccc1C(=O)O` [Mono-n-butyl phthalate]?
**A.** concentration in plasma (Rat [12]): 2550 ng/mL; concentration in plasma (Rat [13]): 3690 ng/mL; concentration in plasma (Rat [14]): 27100 ng/mL

**Q.** How did the concentration in liver (Rat [15]) turn out when `O=C(O)C(F)(F)C(F)(F)C(F)(F)C(F)(F)C(F)(F)C(F)(F)C(F)(F)C(F)(F)C(F)(F)F` [Perfluorodecanoic acid] was run?
**A.** 26000 ng/g

**Q.** What about the concentration in plasma (Rat [16]; 6 h) of the same molecule?
**A.** 5760 ng/mL

**Q.** What about the concentration in plasma (Rat [16]; 864 h) of the same molecule?
**A.** 777 ng/mL

**Q.** And the concentration in plasma (Rat [17]; 24 h)?
**A.** 4280 ng/mL

**Q.** What about the concentration in plasma (Rat [17]; 1848 h) of the same molecule?
**A.** 646 ng/mL

**Q.** And the concentration in kidney (Rat [18])?
**A.** 2910 ng/g

**Q.** What about the concentration in kidney (Rat [19]) of the same molecule?
**A.** 8630 ng/g

**Q.** Which results are given for `CCC1(c2ccccc2)C(=O)NC(=O)NC1=O` [Phenobarbital]?
**A.** concentration in plasma (Rat [20]): 330 ng/mL; concentration in plasma (Rat [21]): 640 ng/mL; concentration in plasma (Rat [22]): 3110 ng/mL; concentration in plasma (Rat [23]): 1820 ng/mL; concentration in plasma (Rat [24]): 9740 ng/mL

**Q.** Which concentration in heart (Rat [25]) does the source give for `O=C(O)CSCC(=O)O` [Thiodiglycolic Acid] here?
**A.** 558 ng/g

**Q.** What about the concentration in thymus (Rat [26]) of the same molecule?
**A.** 2180 ng/g

**Q.** And the concentration in thymus (Rat [27])?
**A.** 2120 ng/g

**Q.** And the concentration in plasma (Rat [28])?
**A.** 360 ng/mL

**Q.** `O=C(O)C(Cl)Cl` [dichloroacetic acid] was tested. Which concentration in plasma (Rat [29]) did it give?
**A.** 7780 ng/mL

**Q.** And the concentration in plasma (Rat [30]; 10 min)?
**A.** 8230 ng/mL

**Q.** And the concentration in plasma (Rat [30]; 4 h)?
**A.** 25900 ng/mL

**Q.** And the concentration in plasma (Rat [31]; 2 min)?
**A.** 405 ng/mL

**Q.** What about the concentration in plasma (Rat [31]; 0.5 h) of the same molecule?
**A.** 274 ng/mL

**Q.** And the concentration in plasma (human; 0 h)?
**A.** 6 ng/mL

**Q.** And the concentration in plasma (human; 0.25 h)?
**A.** 9 ng/mL

**Q.** And the concentration in plasma (human; 0.5 h)?
**A.** 13 ng/mL

**Q.** What about the concentration in plasma (human; 1 h) of the same molecule?
**A.** 12 ng/mL

**Q.** And the concentration in plasma (human; 2 h)?
**A.** 11 ng/mL

**Q.** What about the concentration in plasma (human; 4 h) of the same molecule?
**A.** 5 ng/mL

**Q.** And the concentration in plasma (human; 8 h)?
**A.** 5 ng/mL

**Q.** And the concentration in plasma (human; 12 h)?
**A.** 4 ng/mL

**Q.** And the concentration in plasma (human; 14 h)?
**A.** 4 ng/mL

**Q.** And the concentration in plasma (human; 18 h)?
**A.** 5 ng/mL

**Q.** What about the concentration in plasma (human; 41 h) of the same molecule?
**A.** 6 ng/mL

**Q.** What about the concentration in plasma (human; 65 h) of the same molecule?
**A.** 4 ng/mL

**Q.** And the concentration in plasma (human; -1 h, during exposure)?
**A.** 7 ng/mL

**Q.** What about the concentration in plasma (human; -2 h, during exposure) of the same molecule?
**A.** 7 ng/mL

**Q.** And the concentration in plasma (human; -3 h, during exposure)?
**A.** 8 ng/mL

**Q.** What about the concentration in plasma (human; -3.48 h, during exposure) of the same molecule?
**A.** 80 ng/mL
